Laboratory results as given in ChEMBL document CHEMBL1781992, “A novel monocarbonyl analogue of curcumin, (1E,4E)-1,5-bis(2,3-dimethoxyphenyl)penta-1,4-dien-3-one, induced cancer cell H460 apoptosis via activation of endoplasmic reticulum stress signaling pathway” (J Med Chem, 2011).
Activity calls are given as the source filed them. The rule behind the calls is not given here.

Experiments:
[1] = test system: NCI-H460; test: Cytotoxicity against human NCI-H460 cells after 72 hrs by MTT assay; type: functional, cell-based; conditions: NCI-H460, 72 h
How it was run: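 H460 cells grown in RPMI 1640 with 5% FBS at 37 °C, 10% CO2, treated 24 h after seeding. Compounds in DMSO diluted into medium at final 100, 33.3, 11.1 and 3.7 μg/mL for 72 h. MTT (5 mg/mL in 0.9% NaCl) added for 3 h, formazan dissolved in DMSO and read at 570 nm; IC50 derived.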

[2] = test system: NCI-H460; test: Induction of apoptosis in human NCI-H460 cells at 20 uM after 6 hrs by flow cytometric analysis; type: functional
How it was run: (§1)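 H460 cells plated for 6 h, then treated with 5, 10 or 20 μM. Cells washed, trypsin-EDTA detached and resuspended in PBS, then stained with annexin V and propidium iodide plus RNase and 0.1% Triton X-100 for 30 min at 37 °C before flow cytometry. Figure legend gives 6 h incubation.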

[3] = test system: NCI-H460; test: Induction of apoptosis in human NCI-H460 cells assessed as late apoptotic cells at 10 uM after 6 hrs by annexinV-propidium iodide staining based flow cytometric analysis relative to control; type: functional; how it was run: as §1
[4] = test system: NCI-H460; test: Induction of apoptosis in human NCI-H460 cells assessed as activation of caspase 3 activity at 20 uM after 24 hrs by Western blot analysis; type: functional, cell-based
[5] = test system: NCI-H460; test: Induction of apoptosis in human NCI-H460 cells assessed as early apoptotic cells at 20 uM after 6 hrs by annexinV-propidium iodide staining based flow cytometric analysis relative to control; type: functional; how it was run: as §1
[6] = test system: NCI-H460; test: Induction of apoptosis in human NCI-H460 cells assessed as viable cells at 20 uM after 6 hrs by annexinV-propidium iodide staining based flow cytometric analysis relative to control; type: functional; conditions: NCI-H460, 6 h, read-out: Activity; how it was run: as §1
[7] = test system: NCI-H460; test: Induction of apoptosis in human NCI-H460 cells assessed as late apoptotic cells at 20 uM after 6 hrs by annexinV-propidium iodide staining based flow cytometric analysis relative to control; type: functional; how it was run: as §1
[8] = test system: NCI-H460; test: Induction of apoptosis in human NCI-H460 cells assessed as non-viable necrotic cells at 20 uM after 6 hrs by annexinV-propidium iodide staining based flow cytometric analysis relative to control; type: functional; how it was run: as §1
[9] = test system: NCI-H460; test: Induction of CHOP mRNA expression in human NCI-H460 cells at 20 uM after 12 hrs by real time quantitative PCR analysis; type: functional, cell-based
How it was run: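 H460 cells exposed to a concentration range for 6 or 12 h. CHOP mRNA measured by RT-PCR/qPCR and normalized to β-actin.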

[10] = test system: NCI-H460; test: Induction of GRP78 mRNA expression in human NCI-H460 cells at 5 to 20 uM after 3 hrs by real time quantitative PCR analysis; type: functional, cell-based
How it was run: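 H460 cells treated across a concentration range for 3 h. GRP78 mRNA quantified by RT-qPCR, normalized to β-actin and expressed as percent of vehicle.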

[11] = target: Transcription factor Jun (Homo sapiens) (UniProt P05412); test: Induction of c-Jun phosphorylation in human NCI-H460 cells at 20 uM after 12 hrs by Western blot analysis; type: cell-based
How it was run: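 H460 cells cultured in RPMI 1640 with 5% heat-inactivated FBS at 37 C, 10% CO2; exposed to 20 μM for a time course. Lysed at 0 C in Tris-HCl pH 7.4 buffer with NP40, SDS, and protease/phosphatase inhibitors. Phospho-c-Jun detected by Western blot with chemiluminescence, actin as loading control; band density quantified.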

[12] = test system: NCI-H460; test: Induction of apoptosis in human NCI-H460 cells assessed as non-viable necrotic cells at 5 uM after 6 hrs by annexinV-propidium iodide staining based flow cytometric analysis relative to control; type: functional; how it was run: as §1
[13] = test system: NCI-H460; test: Induction of apoptosis in human NCI-H460 cells assessed as early apoptotic cells at 10 uM after 6 hrs by annexinV-propidium iodide staining based flow cytometric analysis relative to control; type: functional; how it was run: as §1
[14] = test system: NCI-H460; test: Induction of apoptosis in human NCI-H460 cells assessed as early apoptotic cells at 5 uM after 6 hrs by annexinV-propidium iodide staining based flow cytometric analysis relative to control; type: functional; how it was run: as §1
[15] = test system: NCI-H460; test: Cytotoxicity against human NCI-H460 cells assessed as reduction of cell viability at 5 to 20 uM after 24 hrs by CellTiter-Glo analysis; type: functional, cell-based
How it was run: (§2)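 H460 cells (5 × 10^3/well) seeded overnight, then given fresh medium containing compound from DMSO stock (final 5, 10, 20 μM; 2.5–30 μM in the figure) for 24 h. Viability measured with CellTiter-Glo and expressed as percent of vehicle-treated cells; Student's t test.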

[16] = test system: NCI-H460; test: Induction of apoptosis in human NCI-H460 cells assessed as viable cells at 5 uM after 6 hrs by annexinV-propidium iodide staining based flow cytometric analysis relative to control; type: functional; conditions: NCI-H460, 6 h, read-out: Activity; how it was run: as §1
[17] = test system: NCI-H460; test: Induction of apoptosis in human NCI-H460 cells at 5 to 30 uM after 24 hrs by flow cytometric analysis; type: functional, cell-based
[18] = test system: NCI-H460; test: Decrease in p53 expression in human NCI-H460 cells at 20 uM after 12 hrs by Western blot analysis; type: functional, cell-based
How it was run: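 H460 cells exposed to 20 μM for varying times, or to a range of concentrations for 12 h. Lysates made in Tris-HCl pH 7.4/NaCl/NP40/SDS buffer with protease and phosphatase inhibitors, then probed for p53 by Western blot with chemiluminescent detection; bands quantified by densitometry.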

[19] = test system: NCI-H460; test: Induction of apoptosis in human NCI-H460 cells assessed as activation of caspase 9 activation at 20 uM after 24 hrs by Western blot analysis; type: functional, cell-based
[20] = test system: NCI-H460; test: Induction of GRP78 protein expression in human NCI-H460 cells at 5 to 20 uM after 3 hrs by Western blot analysis; type: functional, cell-based
How it was run: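 H460 cells treated for 3 h; GRP78 protein detected by Western blot with actin as loading control.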

[21] = test system: NCI-H460; test: Induction of apoptosis in human NCI-H460 cells assessed as late apoptotic cells at 5 uM after 6 hrs by annexinV-propidium iodide staining based flow cytometric analysis relative to control; type: functional; how it was run: as §1
[22] = test system: NCI-H460; test: Cytotoxicity against human NCI-H460 cells assessed as reduction of cell viability at 5 to 30 uM after 24 hrs by CellTiter-Glo analysis; type: functional, cell-based; how it was run: as §2
[23] = test system: NCI-H460; test: Induction of XBP-1 protein expression level in human NCI-H460 cells at 5 to 20 uM after 6 hrs by Western blot analysis; type: functional, cell-based
How it was run: (§3)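 H460 cells exposed to 20 μM for varying times, or to a range of concentrations for 6 h. ATF-4 and XBP-1 protein measured by Western blot with actin as loading control.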

[24] = test system: NCI-H460; test: Induction of apoptosis in human NCI-H460 cells assessed as viable cells at 10 uM after 6 hrs by annexinV-propidium iodide staining based flow cytometric analysis relative to control; type: functional; conditions: NCI-H460, 6 h, read-out: Activity; how it was run: as §1
[25] = test system: NCI-H460; test: Cytotoxicity against human NCI-H460 cells assessed as cell viability at 20 uM after 24 hrs by CellTiter-Glo analysis; type: functional; conditions: NCI-H460, 24 h, read-out: Activity; how it was run: as §2
[26] = test system: NCI-H460; test: Induction of apoptosis in human NCI-H460 cells assessed as non-viable necrotic cells at 10 uM after 6 hrs by annexinV-propidium iodide staining based flow cytometric analysis relative to control; type: functional; how it was run: as §1
[27] = test system: NCI-H460; test: Induction of ATF-4 protein expression level in human NCI-H460 cells at 5 to 20 uM after 6 hrs by Western blot analysis; type: functional, cell-based; how it was run: as §3
[28] = test system: NCI-H460; test: Induction of CHOP protein expression in human NCI-H460 cells at 20 uM after 6 to 24 hrs by Western blot analysis; type: functional, cell-based
How it was run: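 H460 cells treated for 6–24 h, or across a range of concentrations. CHOP protein measured by Western blot, densitometry expressed as percent of control; Student's t test.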

Transcription factor Jun (Homo sapiens), sequence (P05412 whole entry): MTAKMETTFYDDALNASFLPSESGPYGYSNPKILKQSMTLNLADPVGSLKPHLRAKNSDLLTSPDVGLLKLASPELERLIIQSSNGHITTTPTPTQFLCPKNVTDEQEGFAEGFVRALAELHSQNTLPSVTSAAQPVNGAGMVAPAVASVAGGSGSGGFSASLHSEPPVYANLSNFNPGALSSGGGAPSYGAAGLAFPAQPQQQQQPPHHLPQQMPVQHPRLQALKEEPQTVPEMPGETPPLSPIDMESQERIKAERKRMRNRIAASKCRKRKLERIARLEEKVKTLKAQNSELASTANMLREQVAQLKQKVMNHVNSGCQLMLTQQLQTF

SMILES: O=C(/C=C/c1ccccc1Br)/C=C/c1ccccc1Br
- IC50 [1]: 5.78 µM

SMILES: COc1cc(/C=C/C(=O)CC(=O)/C=C/c2ccc(O)c(OC)c2)ccc1O [CURCUMIN]
- Activity [2]: 12.02%
- Activity [3]: 2.06%
- Activity [4]: inactive
- Activity [5]: 12.02%
- viability at 20 µM [6]: 83.6%
- Activity [7]: 4.06%
- Activity [8]: 0.32%
- Activity [9]: inactive
- Activity [10]: inactive
- Activity [11]: inactive
- Activity [12]: 0.46%
- Activity [13]: 8.57%
- Activity [14]: 7.97%
- Activity [15]: inactive
- viability at 5 µM [16]: 87.9%
- Activity [17]: inactive
- Activity [18]: inactive
- Activity [19]: inactive
- Activity [20]: inactive
- Activity [21]: 3.66%
- Activity [22]: inactive
- IC50 [1]: 20.3 µM
- Activity [23]: inactive
- viability at 10 µM [24]: 89.2%
- viability at 20 µM [25]: 70%
- Activity [26]: 0.23%
- Activity [27]: inactive
- Activity [28]: inactive

SMILES: CN(C)CCCOc1ccc(/C=C2\CC/C(=C\c3ccc(OCCCN(C)C)cc3)C2=O)cc1
- IC50 [1]: 8.31 µM
